From PubChem BioAssay AID588627 (Johns Hopkins Ion Channel Center, 2011)
In all, about 310,000 compounds went through this assay and about 1,400 (0.45%) were called active. The sample holds actives, similar compounds and a random draw of the others, so the mix is not that of the screen.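 Rule for the calls: active = calcium response B-score plate-corrected fluorescence ratio at least 3 library SD, with starting fluorescence B-score inside 5 SD; inactive = the rest.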

Biological target: Mas-related G-protein coupled receptor member X1 (Homo sapiens) (UniProt Q96LB2)
Sequence (Q96LB2 whole entry, looked up): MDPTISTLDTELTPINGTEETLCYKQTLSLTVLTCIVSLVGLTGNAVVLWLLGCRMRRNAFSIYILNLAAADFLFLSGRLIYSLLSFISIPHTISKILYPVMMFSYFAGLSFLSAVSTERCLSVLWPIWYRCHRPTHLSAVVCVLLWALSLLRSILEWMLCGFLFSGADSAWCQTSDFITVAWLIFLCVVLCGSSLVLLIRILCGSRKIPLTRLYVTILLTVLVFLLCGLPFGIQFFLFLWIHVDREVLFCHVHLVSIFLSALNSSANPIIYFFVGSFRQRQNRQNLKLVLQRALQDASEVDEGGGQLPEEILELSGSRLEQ
Experiment: MrgX1 activation via calcium signaling – HEK293 cells, Fluo-4 calcium flux, primary screen (AID 588627)
Conditions: Fluo-4 calcium fluorescence, agonist mode, at 10 µM; active compounds read high
Method in brief: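 Assay system: stable human MrgX1 HEK293 cell line. Quantity: 15,000 cells per well. Schedule: cells plated overnight, dye loaded 0.5 h 37 °C, 0.5 h room temperature. Detection: Fluo-4 NW calcium-flux fluorescence, kinetic read. Read-out basis: peak-minus-minimum fluorescence over baseline, converted to B scores. Control set: positive and negative control wells on each plate.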

With `COc1ccc(OC)c(NC(=O)c2ccc3c(c2)C(=O)N(c2ccc(OC(C)=O)cc2)C3=O)c1` as the molecule, how does the B-score read?
Its B-score is “inactive”.

`COc1ccc(Nc2nc(-c3cccnc3)nc3ccccc23)cn1` was tested. Which B-score did it give?
Its B-score is 38.4 (active).

Which B-score does the source give for `Cc1c(C(=O)Nc2ccccc2)sc2nc3n(c(=O)c12)CCCCC3` here?
The B-score was “inactive”.

`CCS(=O)(=O)n1nc(-c2ccc(OC)cc2)nc1SC` was tested. Which B-score did it give?
The B-score was “inactive”.

`CCOC(=O)c1nnn(CC(=O)Nc2cccc(F)c2)c1C(=O)OCC` was tested. Which B-score did it give?
The B-score was “inactive”.

For `FC(F)(F)C1CCCN(c2nsc3ccccc23)C1` (stereo not drawn), which B-score is on record?
The B-score was 30.1 (active).

For `CCCc1cc(=S)n2c([nH]c3ccccc32)c1C#N`, which B-score is on record?
Its B-score is 29.9 (active).

With `COc1ccc(C(=O)NNC(=S)NC(=O)c2ccccc2[N+](=O)[O-])cc1` as the molecule, how does the B-score read?
The B-score was “inactive”.

`Cc1ccc(-c2nn(-c3ccccc3)cc2/C=C2\SC(=S)N(CCCCCC(=O)O)C2=O)o1` was tested. Which B-score did it give?
Its B-score is “inactive”.

How did the B-score turn out when `Cc1cc(C(=O)CCl)c(C)n1CC1COc2ccccc2O1` (stereo not drawn) was run?
The B-score was “inactive”.

For `CCc1cccc(C)c1NC(=O)COC(=O)Cc1ccsc1`, which B-score is on record?
Its B-score is “inactive”.

How did the B-score turn out when `C=CCN(C(=O)Nc1ccc2oc(C)nc2c1)c1ccccc1` was run?
The B-score was “inactive”.

Which B-score does the source give for `O=C(CCN1CCN(C/C=C/c2ccccc2)CC1)Nc1ccccc1Cl` here?
The B-score was “inactive”.

How did the B-score turn out when `COC(=O)c1ccc(C2C3=C(Nc4nnnn42)c2ccccc2OC3)cc1` (stereo not drawn) was run?
The B-score was 27.7 (active).

How did the B-score turn out when `CNCC(O)c1ccc(O)c(O)c1` (stereo not drawn) was run?
Its B-score is 46.8 (active).

`CC(C)N(c1ccccc1)c1ncnc(NCCC(=O)O)c1[N+](=O)[O-]` was tested. Which B-score did it give?
Its B-score is “inactive”.

Which B-score does the source give for `Cc1c(CN2CC[C@@H](N3CCN(c4ccccn4)CC3)[C@H](O)C2)[nH]c2ccc(F)cc12` here?
Its B-score is “inactive”.

With `COc1ccc(C(C[N+](=O)[O-])n2nc(C)cc2C)cc1` (stereo not drawn) as the molecule, how does the B-score read?
Its B-score is 46.1 (active).

Which B-score does the source give for `CCNC(=O)CCc1nc(-c2ccc(C(C)(C)C)cc2)no1` here?
Its B-score is “inactive”.

How did the B-score turn out when `COc1ccc(Cl)cc1C(=O)NNC(=S)NC1CCCC1` was run?
The B-score was “inactive”.

With `Cc1onc(-c2ccccc2)c1C(=O)Nc1ccccc1C#N` as the molecule, how does the B-score read?
Its B-score is “inactive”.

`Cc1cccc(-c2nc3ccccc3c(=O)n2NC(=O)Cc2ccc(Cl)cc2)c1` was tested. Which B-score did it give?
The B-score was “inactive”.

For `COc1ccnc(Oc2ccccc2)n1`, which B-score is on record?
The B-score was “inactive”.

Which B-score does the source give for `CN1CCN(C(=O)c2ccc(NS(=O)(=O)c3ccccc3)cc2)CC1` here?
Its B-score is “inactive”.

For `Cc1cccc(-c2nc3c(c(SCC(=O)N4CCOCC4)n2)CCCC3)c1`, which B-score is on record?
The B-score was “inactive”.

For `CCN(CC)C(=O)C(=O)Nc1cccc(Br)c1`, which B-score is on record?
The B-score was “inactive”.

With `C=CCNC(=S)NNC(=O)c1cc(Cl)ccc1OC` as the molecule, how does the B-score read?
The B-score was “inactive”.

With `CS(=O)(=O)N(CC(=O)N1CCc2ccccc2C1)c1ccc(Br)cc1` as the molecule, how does the B-score read?
Its B-score is “inactive”.
